Assay results from ChEMBL document CHEMBL1122958, “Angiotensin converting enzyme inhibitors. (Mercaptoaroyl)amino acids” (J Med Chem, 1985).

Assays:
[1] = target: T1, Angiotensin-converting enzyme (Rattus norvegicus) (UniProt P47820); experiment: In vivo percent mean decrease in Angiotensin I converting enzyme inhibitory activity in 2 rats administered perorally at a dose of 1.5 mg/kg; type: functional, organism-based; design: dose 1.5 mg/kg
T1 sequence (whole entry): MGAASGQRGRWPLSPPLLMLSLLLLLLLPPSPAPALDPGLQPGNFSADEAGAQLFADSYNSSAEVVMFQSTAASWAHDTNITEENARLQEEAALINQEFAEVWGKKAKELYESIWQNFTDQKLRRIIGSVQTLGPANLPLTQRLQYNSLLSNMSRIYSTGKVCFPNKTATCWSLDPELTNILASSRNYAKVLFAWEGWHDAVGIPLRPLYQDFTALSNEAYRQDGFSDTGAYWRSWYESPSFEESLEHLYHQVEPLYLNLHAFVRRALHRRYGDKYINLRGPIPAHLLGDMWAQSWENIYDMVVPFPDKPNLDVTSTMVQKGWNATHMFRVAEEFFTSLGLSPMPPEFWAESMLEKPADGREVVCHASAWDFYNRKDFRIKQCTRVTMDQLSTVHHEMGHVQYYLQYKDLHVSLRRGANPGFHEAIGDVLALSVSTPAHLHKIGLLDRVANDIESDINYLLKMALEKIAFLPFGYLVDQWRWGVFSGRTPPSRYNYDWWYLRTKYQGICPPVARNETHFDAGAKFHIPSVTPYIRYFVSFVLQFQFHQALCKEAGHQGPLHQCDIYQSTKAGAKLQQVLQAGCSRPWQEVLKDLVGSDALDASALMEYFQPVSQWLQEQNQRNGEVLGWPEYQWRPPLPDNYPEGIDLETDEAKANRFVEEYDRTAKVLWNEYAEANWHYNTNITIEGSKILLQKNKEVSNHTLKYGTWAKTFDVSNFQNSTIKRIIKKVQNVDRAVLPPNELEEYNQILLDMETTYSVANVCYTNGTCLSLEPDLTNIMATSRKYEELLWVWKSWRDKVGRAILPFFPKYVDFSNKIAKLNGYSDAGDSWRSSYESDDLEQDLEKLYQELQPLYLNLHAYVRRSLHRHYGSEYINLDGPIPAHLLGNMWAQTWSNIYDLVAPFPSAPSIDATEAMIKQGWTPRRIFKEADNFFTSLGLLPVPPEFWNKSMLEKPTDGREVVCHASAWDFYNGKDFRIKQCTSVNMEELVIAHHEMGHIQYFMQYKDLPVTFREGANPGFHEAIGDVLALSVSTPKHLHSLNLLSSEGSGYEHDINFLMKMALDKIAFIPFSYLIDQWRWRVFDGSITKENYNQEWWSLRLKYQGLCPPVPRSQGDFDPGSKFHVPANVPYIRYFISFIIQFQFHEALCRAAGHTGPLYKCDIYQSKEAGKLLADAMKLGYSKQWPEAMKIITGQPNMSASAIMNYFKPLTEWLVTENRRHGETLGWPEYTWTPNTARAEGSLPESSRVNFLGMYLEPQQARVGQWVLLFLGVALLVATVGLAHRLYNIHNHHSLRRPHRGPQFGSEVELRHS
Method in brief: (§1)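 Conscious normotensive male rats with aortic and vena caval catheters (implanted ≥6 days before), restrained. Angiotensin I and II, 0.25 μg/kg iv, given at 10-min intervals as pressor challenges. Compound given once, generally orally, suspended in 0.5% gum tragacanth. AI repeated every 10 min for ≥2 h. Max inhibition is % of mean of two predose AI responses. Duration runs from dosing until inhibition falls below 30%. ED50 taken from dose–response plot as dose giving 50% inhibition.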

[2] = target: T1, Angiotensin-converting enzyme (Rattus norvegicus); experiment: In vivo mean duration for Angiotensin I converting enzyme inhibitory activity in 2 rats administered perorally at a dose of 1.5 mg/kg; type: functional, organism-based; design: dose 1.5 mg/kg; method in brief: as §1
[3] = target: T2, Angiotensin-converting enzyme (Oryctolagus cuniculus, UniProt P12822); experiment: In vitro inhibitory activity against Angiotensin I converting enzyme
T2 sequence (P12822 whole entry): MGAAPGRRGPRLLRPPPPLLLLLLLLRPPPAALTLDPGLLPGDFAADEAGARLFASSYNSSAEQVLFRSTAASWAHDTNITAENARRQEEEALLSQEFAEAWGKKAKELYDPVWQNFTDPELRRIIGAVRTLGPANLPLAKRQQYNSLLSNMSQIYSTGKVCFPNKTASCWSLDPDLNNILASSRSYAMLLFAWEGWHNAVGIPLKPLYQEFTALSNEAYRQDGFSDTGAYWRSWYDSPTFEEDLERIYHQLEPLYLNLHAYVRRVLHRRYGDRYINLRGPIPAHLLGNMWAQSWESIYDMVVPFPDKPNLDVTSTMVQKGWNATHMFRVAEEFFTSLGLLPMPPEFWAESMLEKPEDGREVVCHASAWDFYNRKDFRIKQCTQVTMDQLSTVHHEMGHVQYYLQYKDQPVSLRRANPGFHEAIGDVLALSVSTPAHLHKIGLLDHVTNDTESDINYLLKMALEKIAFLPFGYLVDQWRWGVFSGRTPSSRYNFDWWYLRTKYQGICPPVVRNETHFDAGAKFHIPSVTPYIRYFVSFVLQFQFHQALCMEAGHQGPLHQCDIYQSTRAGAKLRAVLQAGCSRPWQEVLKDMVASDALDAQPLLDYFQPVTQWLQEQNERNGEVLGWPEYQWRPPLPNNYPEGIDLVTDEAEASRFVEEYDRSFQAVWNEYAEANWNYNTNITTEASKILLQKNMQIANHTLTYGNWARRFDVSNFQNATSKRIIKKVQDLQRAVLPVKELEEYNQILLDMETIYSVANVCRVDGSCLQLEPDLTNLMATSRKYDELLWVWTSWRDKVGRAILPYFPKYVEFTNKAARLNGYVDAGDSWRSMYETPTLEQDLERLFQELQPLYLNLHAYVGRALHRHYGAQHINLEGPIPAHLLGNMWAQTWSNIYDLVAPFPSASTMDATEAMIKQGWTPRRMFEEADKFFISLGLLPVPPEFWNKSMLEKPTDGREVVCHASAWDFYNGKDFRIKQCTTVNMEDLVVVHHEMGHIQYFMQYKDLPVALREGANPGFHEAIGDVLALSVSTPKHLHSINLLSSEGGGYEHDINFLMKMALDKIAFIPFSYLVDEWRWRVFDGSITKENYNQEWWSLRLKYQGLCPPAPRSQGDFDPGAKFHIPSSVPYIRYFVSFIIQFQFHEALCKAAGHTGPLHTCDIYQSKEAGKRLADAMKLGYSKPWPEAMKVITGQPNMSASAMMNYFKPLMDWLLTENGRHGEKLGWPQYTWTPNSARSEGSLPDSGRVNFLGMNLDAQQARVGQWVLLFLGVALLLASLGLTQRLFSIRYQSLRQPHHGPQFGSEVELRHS
Method in brief: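 Crude ACE from rabbit lung acetone powder, extracted in cold 0.05 M KH2PO4–0.03 M n-octyl-β-D-glucopyranoside pH 8.3, centrifuged 30000g, supernatant dialysed. Assay in 0.1 M KH2PO4–0.3 M NaCl–2% Me2SO, pH 8.3, 37 °C, substrate hippuryl-L-histidyl-L-leucine 2 mM; started by enzyme addition. Activity compared with and without inhibitor (in Me2SO). IC50 from one concentration–response curve per compound.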

[4] = target: T1, Angiotensin-converting enzyme (Rattus norvegicus); experiment: In vivo percent mean decrease in Angiotensin I converting enzyme inhibitory activity in 2 rats administered perorally at a dose of 10 mg/kg; type: functional, organism-based; design: dose 10 mg/kg; method in brief: as §1
[5] = target: T1, Angiotensin-converting enzyme (Rattus norvegicus); experiment: In vivo mean duration for Angiotensin I converting enzyme inhibitory activity in 2 rats administered perorally at a dose of 10 mg/kg; type: functional, organism-based; design: dose 10 mg/kg; method in brief: as §1
[6] = tested on: Rattus norvegicus; experiment: Effective dose against ACE inhibitory activity in rat in vivo; type: functional; method in brief: as §1
[7] = target: T1, Angiotensin-converting enzyme (Rattus norvegicus); experiment: In vivo mean duration for Angiotensin I converting enzyme inhibitory activity in 5 rats administered perorally at a dose of 10 mg/kg; type: functional, organism-based; design: dose 10 mg/kg; method in brief: as §1
[8] = target: T1, Angiotensin-converting enzyme (Rattus norvegicus); experiment: In vivo percent mean decrease in Angiotensin I converting enzyme inhibitory activity in 5 rats administered perorally at a dose of 10 mg/kg; type: functional, organism-based; design: dose 10 mg/kg; method in brief: as §1
[9] = target: T1, Angiotensin-converting enzyme (Rattus norvegicus); experiment: In vivo percent mean decrease in Angiotensin I converting enzyme activity in 2 rats administered perorally at a dose of 10 mg/kg; type: functional, organism-based; design: dose 10 mg/kg; method in brief: as §1
[10] = target: T1, Angiotensin-converting enzyme (Rattus norvegicus); experiment: In vivo mean duration for Angiotensin I converting enzyme inhibitory activity in rat administered perorally at a dose of 10 mg/kg; type: functional, organism-based; design: dose 10 mg/kg; method in brief: as §1
[11] = target: T1, Angiotensin-converting enzyme (Rattus norvegicus); experiment: In vivo percent mean decrease in Angiotensin I converting enzyme inhibitory activity in a rat administered perorally at a dose of 10 mg/kg; type: functional, organism-based; design: dose 10 mg/kg; method in brief: as §1
[12] = target: T1, Angiotensin-converting enzyme (Rattus norvegicus); experiment: In vivo for percent mean decrease in Angiotensin I converting enzyme inhibitory activity in 4 rats administered perorally at a dose of 1.5 mg/kg; type: functional, organism-based; design: dose 1.5 mg/kg; method in brief: as §1

Row | Structure (SMILES) | IC50 [3] [µM] | Mean duration [5] [min] | further results
1 | CC(=O)Sc1ccccc1C(=O)N(CC(=O)O)C1CCCC1 | 9.1 |  | Mean decrease [1]: 25%; Mean duration [2]: 0 min
2 | CC(=O)Sc1c(C)cccc1C(=O)N(CC(=O)O)C1CCCC1 | 2.2 |  | Mean decrease [1]: 35%; Mean duration [2]: 20 min
3 | O=C(O)CN(C(=O)c1ccccc1C(=O)O)C1CCCC1 | 100 |  | 
4 | Cc1cccc(C(=O)N(CC(=O)O)C2CCCC2)c1S | 4.6 | 50 | Mean decrease [4]: 77%
5 | CC(=O)Sc1c(F)cccc1C(=O)N(CC(=O)O)C1CCCC1 | 0.6 | 90 | Mean decrease [4]: 82%
6 | CC(C)(C)C(=O)Sc1ccccc1C(=O)N(CC(=O)O)C1CCCC1 |  |  | Mean decrease [1]: 19%; Mean duration [2]: 0 min
7 | O=C(O)CN(C(=O)c1cccc(Cl)c1S)C1CCCC1 | 0.28 |  | ED50 [6]: 0.3 mg/kg; Mean duration [7]: > 4 h; Mean decrease [8]: 85%
8 | COc1cccc(C(=O)N(CC(=O)O)C2CCCC2)c1S | 0.38 |  | ED50 [6]: 0.8 mg/kg; Mean duration [7]: 4 h; Mean decrease [8]: 92%
9 | O=C(O)CN(C(=O)c1cc(Cl)cc(Cl)c1O)C1CCCC1 | 100 |  | 
10 | O=C(O)CN(C(=O)c1cccc(S)c1)C1CCCC1 | 25 | 0 | Mean decrease [4]: 13%
11 | O=C(O)CN(C(=O)c1cc(Cl)ccc1S)C1CCCC1 | 80 | 0 | Mean decrease [9]: 22%
12 | O=C(O)CN(C(=O)c1cc(Cl)cc(Cl)c1S)C1CCCC1 | 4.1 |  | 
13 | CC(=O)Sc1cccc(C(=O)N(CC(=O)O)C2CCCC2)c1 | 28 |  | 
14 | CC(=O)Sc1ccc(C(=O)N(CC(=O)O)C2CCCC2)cc1 | 21 |  | 
15 | O=C(O)CN(C(=O)c1cccc(C(F)(F)F)c1S)C1CCCC1 | 0.68 | 20 | Mean decrease [4]: 31%
16 | O=C(O)CN(C(=O)c1ccccc1[N+](=O)[O-])C1CCCC1 | 100 |  | Mean duration [10]: 0 min; Mean decrease [11]: 25%
17 | CC(C)c1cccc(C(=O)N(CC(=O)O)C2CCCC2)c1S | 120 | 0 | Mean decrease [4]: 23%
18 | O=C(O)CN(C(=O)c1ccc(S)cc1)C1CCCC1 | 21 |  | 
19 | CCOC(=O)CN(C(=O)c1cc(Cl)cc(Cl)c1OC(C)=O)C1CCCC1 | 100 |  | 
20 | O=C(O)CN(C(=O)c1cccc(F)c1S)C1CCCC1 | 0.55 | 105 | Mean decrease [4]: 84%
21 | O=C(O)CN(C(=O)c1ccccc1S)C1CCCC1 | 4.8 |  | Mean decrease [12]: 34%; Mean duration [2]: 35 min
